Experiment [1] concerns Yarrowia lipolytica. The experiment can be described thus: Antimicrobial activity against Yarrowia lipolytica by agar diffusion test. It counts as functional, organism-based. A general note: In agar diffusion tests the substance spreads into inoculated agar from a disc or well.
Experiment [2] concerns the target T1, Sterol 24-C-methyltransferase (Yarrowia lipolytica) (UniProt Q6C2D9).
T1 sequence (whole entry): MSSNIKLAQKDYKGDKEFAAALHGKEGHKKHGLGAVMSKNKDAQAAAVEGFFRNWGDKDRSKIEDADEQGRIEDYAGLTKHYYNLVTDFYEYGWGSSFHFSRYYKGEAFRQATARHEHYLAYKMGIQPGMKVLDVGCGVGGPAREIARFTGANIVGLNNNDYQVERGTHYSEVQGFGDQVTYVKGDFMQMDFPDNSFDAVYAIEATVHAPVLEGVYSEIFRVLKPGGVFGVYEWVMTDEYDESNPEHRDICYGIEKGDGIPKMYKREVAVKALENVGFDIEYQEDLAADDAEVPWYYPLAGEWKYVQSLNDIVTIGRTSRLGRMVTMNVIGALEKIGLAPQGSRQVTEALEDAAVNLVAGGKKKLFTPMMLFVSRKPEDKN
The experiment can be described thus: Inhibition of Yarrowia lipolytica 24-SMT assessed as 5-dehydroepisterol-3-trimethylsilyl derivative at 1 ug/mL after 48 hrs by GC-MS analysis relative to untreated control. Set-up: scale not given: the % may be the effect or the level left. The procedure, abridged:
(§1)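 Whole-cell sterol profiling. Y. lipolytica at 50,000 CFU/mL was exposed to compounds added from ethanol for 48 ± 2 h at 28 °C, and the MIC/2 and/or MIC/4 wells were used. Cells were pelleted and PBS-washed, then saponified in 1 M NaOH at 70 °C for 1 h. Sterols were extracted into TBME with a cholesterol internal standard and silylated to TMS ethers. GC-MS full scan, with each sterol given as % of total integrated quantifier-ion area.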

The target of experiment [3] is T1, Sterol 24-C-methyltransferase (Yarrowia lipolytica). The experiment can be described thus: Inhibition of Yarrowia lipolytica 24-sterol C-methyltransferase assessed as cholesta-5,7,24-trien-3-trimethylsilyl derivative at 1 ug/mL after 48 hrs by GC-MS analysis relative to untreated control. Set-up: scale not given: the % may be the effect or the level left. The procedure, abridged:
as §1

For experiment [4] the target is unchanged. The experiment is described as follows: Inhibition of Yarrowia lipolytica 24-SMT assessed as dehydroergosterol-3-trimethylsilyl derivative at 1 ug/mL after 48 hrs by GC-MS analysis relative to untreated control. More on the design: scale not given: the % may be the effect or the level left. The procedure, abridged: as §1
The test system of experiment [5] is Yarrowia lipolytica. The experiment can be described thus: Antimicrobial activity against Yarrowia lipolytica after 48 hrs. It counts as functional. The method in brief: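 Broth dilution MIC per DIN 58940-84. Log-phase Y. lipolytica in yeast extract/peptone/glucose medium, counted against a 0.5 McFarland standard (A570) and seeded at 50,000 CFU/mL in 2 mL wells. Compounds added from ethanol; final concentrations 2 to 0.06125 µg/mL unless otherwise stated. Plates incubated 48 ± 2 h at 28 °C. MIC is the lowest concentration with no visible growth.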

The target of experiment [6] is T1, Sterol 24-C-methyltransferase (Yarrowia lipolytica). The experiment is described as follows: Inhibition of Yarrowia lipolytica 24-SMT assessed as cholesta-7,24-dien-3-trimethylsilyl derivative at 1 ug/mL after 48 hrs by GC-MS analysis relative to untreated control. Set-up: scale not given: the % may be the effect or the level left. The procedure, abridged: as §1

For experiment [7] the target is unchanged. The experiment is described as follows: Inhibition of Yarrowia lipolytica 24-SMT assessed as 5-dehydroepisterol-3-trimethylsilyl derivative at 0.06 ug/mL after 48 hrs by GC-MS analysis relative to untreated control. More on the design: scale not given: the % may be the effect or the level left. The procedure, abridged: as §1
The target is the same in experiment [8]. The experiment can be described thus: Inhibition of Yarrowia lipolytica 24-SMT assessed as cholesta-7,24-dien-3-trimethylsilyl derivative at 0.06 ug/mL after 48 hrs by GC-MS analysis relative to untreated control. Set-up: scale not given: the % may be the effect or the level left. The method in brief: as §1
Experiment [9] shares this target. The experiment is described as follows: Inhibition of Yarrowia lipolytica 24-SMT assessed as dehydroergosterol-3-trimethylsilyl derivative at 0.06 ug/mL after 48 hrs by GC-MS analysis relative to untreated control. More on the design: scale not given: the % may be the effect or the level left. The method in brief: as §1
The target is the same in experiment [10]. The experiment is described as follows: Inhibition of Yarrowia lipolytica 24-SMT assessed as cholesta-5,7,24-trien-3-trimethylsilyl derivative at 0.06 ug/mL after 48 hrs by GC-MS analysis relative to untreated control. More on the design: scale not given: the % may be the effect or the level left. The method in brief:
as §1

For experiment [11] the target is unchanged. The experiment can be described thus: Inhibition of Yarrowia lipolytica 24-SMT assessed as cholesta-5,7,24-trien-3-trimethylsilyl derivative at 0.2 ug/mL after 48 hrs by GC-MS analysis relative to untreated control. More on the design: scale not given: the % may be the effect or the level left. The method in brief: as §1
The target is the same in experiment [12]. The experiment is described as follows: Inhibition of Yarrowia lipolytica 24-SMT assessed as dehydroergosterol-3-trimethylsilyl derivative at 0.2 ug/mL after 48 hrs by GC-MS analysis relative to untreated control. Set-up: scale not given: the % may be the effect or the level left. The method in brief: as §1
The target is the same in experiment [13]. The experiment is described as follows: Inhibition of Yarrowia lipolytica 24-SMT assessed as 5-dehydroepisterol-3-trimethylsilyl derivative at 0.2 ug/mL after 48 hrs by GC-MS analysis relative to untreated control. Set-up: scale not given: the % may be the effect or the level left. The method in brief:
as §1

Experiment [14] shares this target. The experiment can be described thus: Inhibition of Yarrowia lipolytica 24-SMT assessed as cholesta-7,24-dien-3-trimethylsilyl derivative at 0.2 ug/mL after 48 hrs by GC-MS analysis relative to untreated control. Set-up: scale not given: the % may be the effect or the level left. The method in brief: as §1
For experiment [15] the target is unchanged. The experiment can be described thus: Inhibition of Yarrowia lipolytica 24-SMT assessed as lanosterol-3-trimethylsilyl derivative at 0.2 ug/mL after 48 hrs by GC-MS analysis relative to untreated control. More on the design: scale not given: the % may be the effect or the level left. The method in brief:
as §1

Experiment [16] has the same target. The experiment can be described thus: Inhibition of Yarrowia lipolytica 24-SMT assessed as zymosterol-3-trimethylsilyl derivative level at 0.2 ug/mL after 48 hrs by GC-MS analysis relative to untreated control. Set-up: scale not given: the % may be the effect or the level left. The procedure, abridged:
as §1

Experiment [17] has the same target. The experiment can be described thus: Inhibition of Yarrowia lipolytica 24-sterol C-methyltransferase assessed as ergosterol-3-trimethylsilyl derivative level at 0.06 ug/mL after 48 hrs by GC-MS analysis relative to untreated control. Set-up: scale not given: the % may be the effect or the level left. The procedure, abridged: as §1
For experiment [18] the target is unchanged. The experiment is described as follows: Inhibition of Yarrowia lipolytica 24-SMT assessed as ergosterol-3-trimethylsilyl derivative level at 0.2 ug/mL after 48 hrs by GC-MS analysis relative to untreated control. Set-up: scale not given: the % may be the effect or the level left. The procedure, abridged:
as §1

SMILES strings stand for the structures. In brackets after ≈: the same amount, converted by molar mass. Activity calls are given as the source filed them.

One may read the MIC as the smallest concentration in the dilution series that meets the test's criterion for growth inhibition. On to `CCCCCCCCCCCCNC[C@@H](C)[C@H]1CC[C@H]2C3=CC[C@H]4C[C@@H](O)CC[C@]4(C)[C@H]3CC[C@]12C`, for which the MIC result in [1] is “inactive”.
As to `C[C@H](/C=C/c1ccncc1)[C@H]1CC[C@H]2C3=CCC4C[C@@H](O)CC[C@]4(C)[C@H]3CC[C@]12C` (stereo partly drawn), in experiment [1], the MIC result is “inactive”.
`C[C@H](/C=C/c1ccccn1)[C@H]1CC[C@H]2C3=CCC4C[C@@H](O)CC[C@]4(C)[C@H]3CC[C@]12C` (stereo partly drawn): the MIC result in experiment [1] was “inactive”.
Regarding `C[C@H](CNCCN(C)C)[C@H]1CC[C@H]2C3=CC[C@H]4C[C@@H](O)CC[C@]4(C)[C@H]3CC[C@]12C`, the Activity was determined as 3.1% in [2], 68% in [3], 24.3% in experiment [4] and 4.5% in experiment [6]. Moreover, in [5], the MIC is > 2 µg/mL.
As for `CCCCNC[C@@H](C)[C@H]1CC[C@H]2C3=CC[C@H]4C[C@@H](O)CC[C@]4(C)[C@H]3CC[C@]12C`, the MIC in experiment [5] turned out to be 0.25 µg/mL (≈ 0.645 µM). For the same compound, the Activity in experiment [7] turned out to be 4.7%; in experiment [8], 5%; in [9], 42.4%; in experiment [10] it was 47.9%.
Consider `CC(C)C(C)NC[C@@H](C)[C@H]1CC[C@H]2C3=CC[C@H]4C[C@@H](O)CC[C@]4(C)[C@H]3CC[C@]12C` (mixture of isomers), for which the Activity in experiment [11] was 18%; in experiment [12] it was 73.3%; in [13] it was 4.6%; in experiment [14] it was 2.4%; in experiment [15], 0.3%; in experiment [16], 1.4%. In experiment [5], this compound had an MIC of 0.5 µg/mL.
Regarding `CCCCN(C)C[C@@H](C)[C@H]1CC[C@H]2C3=CC[C@H]4C[C@@H](O)CC[C@]4(C)[C@H]3CC[C@]12C`, the Activity in experiment [11] turned out to be 48.2%; in experiment [12], 37.4%; in experiment [13], 4.2%; in [14], 5.6%; in experiment [15], 0.4%; in experiment [16] it was 4.2%. Inhibition of growth in experiment [5] (MIC) required 0.5 µg/mL (≈ 1.24 µM).
Consider `C[C@H](/C=C/c1cccc[n+]1C)[C@H]1CC[C@H]2C3=CCC4C[C@@H](O)CC[C@]4(C)[C@H]3CC[C@]12C.[I-]` (stereo partly drawn), for which the Activity in [11] stood at 83.4%; in experiment [12], 7%; in experiment [17], 15%; in [13] it was 1%; in experiment [18], 4.1%; in experiment [7], 0.7%. Further, the Activity came out at 82.1% in experiment [9], 2.2% in experiment [10], 4.3% in [14] and 0.3% in [15]. Further, the MIC in [5] was determined as 1 µg/mL.
